Assays:
[1] = biological target: T1, 5-hydroxytryptamine receptor 1B (Homo sapiens, UniProt P28222); experiment: Displacement of specific [3H]5-HT binding to cloned human 5-hydroxytryptamine 1B receptor expressed in CHO cells; assay type: cell-based
Summary of the method: (§1)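 Radioligand binding to human 5-HT1D and 5-HT1B receptors stably expressed in CHO cells. Radioligand was used at approximately its KD for each receptor. IC50 values are the logarithmic mean of 2–5 independent determinations, each run in duplicate. Maximum variance from the mean of log(IC50) was 4%. Selectivity is IC50(1B)/IC50(1D).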

[2] = biological target: T2, 5-hydroxytryptamine receptor 1D (Homo sapiens, UniProt P28221); experiment: Displacement of specific [3H]5-HT binding to cloned human 5-hydroxytryptamine 1D receptor expressed in CHO cells; assay type: cell-based; summary of the method: as §1
[3] = biological target: Serotonin 1 receptors; 5-HT1B & 5-HT1D (Homo sapiens) (UniProt P28222+P28221); experiment: Selectivity towards 5-HT1D and to that of 5-HT1B in CHO cells; assay type: cell-based; summary of the method: as §1
[4] = pKa value by potentiometric method; assay type: physicochemical
Summary of the method: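 Potentiometric titration in MeOH–H2O cosolvent with ionic strength set by 0.15 M KCl. Three titrations at different water/cosolvent ratios gave psKa values. Aqueous pKa was obtained by Yasuda–Shedlovsky extrapolation to 100% water, plotting psKa + log[H2O] against 1/ε.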

[5] = biological target: T1, 5-hydroxytryptamine receptor 1B; experiment: Agonist-induced [35S]GTP-gamma-S, binding in CHO cells stably transfected with human 5-hydroxytryptamine 1B receptor; assay type: functional, cell-based
Summary of the method: (§2)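 [35S]GTPγS binding stimulated by agonist, measured in CHO cells stably transfected with the human 5-HT1D or 5-HT1B receptor. EC50 values are the logarithmic mean of 2–3 independent determinations. Maximum variance of individual log(EC50) values from the mean was 4%.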

[6] = biological target: T1, 5-hydroxytryptamine receptor 1B; experiment: Efficacy was evaluated relative to human 5-HT1B receptor using [35S]GTP-gamma-S, as radioligand; assay type: functional
[7] = biological target: T2, 5-hydroxytryptamine receptor 1D; experiment: Agonist-induced [35S]GTP-gamma-S, binding in CHO cells stably transfected with human 5-hydroxytryptamine 1D receptor; assay type: functional, cell-based; summary of the method: as §2
[8] = biological target: T2, 5-hydroxytryptamine receptor 1D; experiment: Efficacy was evaluated relative to human 5-hydroxytryptamine 1D receptor using [35S]GTP-gamma-S, as radioligand; assay type: functional
Rattus norvegicus [9] = experiment: Oral absorption study in rat plasma obtained from hepatic portal vein after 2 hours of administration of 3 mg/kg orally; assay type: functional, organism-based; design: dose 3 mg/kg
Summary of the method: (§3)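 Male Sprague–Dawley rats, fasted overnight and with no surgery, received 3 mg/kg orally as a 0.6 mg/mL solution in PEG 400:5 mM HCl (25:75 v/v). Terminal blood was taken from the heart and hepatic portal vein under isoflurane at 0.5 and 2 h, three rats per time point. Plasma drug was measured by electrospray mass spectrometry. Values are mean ± SEM.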

Rattus norvegicus [10] = experiment: Oral absorption study in rat plasma obtained from cardiac blood samples after 0.5 hours of administration of 3 mg/kg orally; assay type: functional, organism-based; design: dose 3 mg/kg; summary of the method: as §3
Rattus norvegicus [11] = experiment: Oral absorption study in rat plasma obtained from cardiac blood samples after 2 hours of administration of 3 mg/kg orally; assay type: functional, organism-based; design: dose 3 mg/kg; summary of the method: as §3
Rattus norvegicus [12] = experiment: Oral absorption study in rat plasma obtained from hepatic portal vein after 0.5 hours of administration of 3 mg/kg orally; assay type: functional, organism-based; design: dose 3 mg/kg; summary of the method: as §3

T2 sequence (P28221 whole entry): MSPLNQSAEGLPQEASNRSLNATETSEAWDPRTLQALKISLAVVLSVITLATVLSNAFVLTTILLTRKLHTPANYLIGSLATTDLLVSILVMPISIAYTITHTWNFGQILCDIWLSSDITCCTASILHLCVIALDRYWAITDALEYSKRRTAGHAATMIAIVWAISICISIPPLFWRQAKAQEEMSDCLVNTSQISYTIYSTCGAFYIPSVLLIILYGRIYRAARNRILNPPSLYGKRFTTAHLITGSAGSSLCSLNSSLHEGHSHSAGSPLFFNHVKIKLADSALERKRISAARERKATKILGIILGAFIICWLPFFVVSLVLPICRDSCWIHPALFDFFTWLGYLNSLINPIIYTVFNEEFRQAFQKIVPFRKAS
T1 sequence (P28222 whole entry): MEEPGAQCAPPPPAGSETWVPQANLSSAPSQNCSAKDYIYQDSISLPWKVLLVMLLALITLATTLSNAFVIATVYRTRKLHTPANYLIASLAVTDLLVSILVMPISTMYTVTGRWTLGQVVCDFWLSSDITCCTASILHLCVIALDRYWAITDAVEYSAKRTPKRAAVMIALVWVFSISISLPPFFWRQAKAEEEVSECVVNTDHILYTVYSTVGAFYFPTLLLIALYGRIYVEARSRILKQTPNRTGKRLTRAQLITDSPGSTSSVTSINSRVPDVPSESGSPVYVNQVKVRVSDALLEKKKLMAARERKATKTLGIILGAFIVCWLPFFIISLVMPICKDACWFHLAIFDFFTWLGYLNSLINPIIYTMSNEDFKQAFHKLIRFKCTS

SMILES | IC50 [1] | IC50 [2] | Selectivity [3] | other results
CN(Cc1ccccc1C(F)(F)F)[C@H]1CCN(CCCc2c[nH]c3ccc(-n4cnnc4)cc23)C[C@H]1F | 220 nM | 9.3 nM | 24 | pKa [4]: 7.7
Fc1cccc(CC2(F)CCN(CCCc3c[nH]c4ccc(-n5cnnc5)cc34)CC2)c1 | 5.3 nM | 0.4 nM | 13 | 
Fc1ccccc1CC1(F)CCN(CCCc2c[nH]c3ccc(-n4cnnc4)cc23)CC1 | 3.1 nM | 0.1 nM |  | 
CC(CC1(F)CCN(CCCc2c[nH]c3ccc(-n4cnnc4)cc23)CC1)c1ccccc1 (centres undefined) | 28 nM | 0.6 nM | 47 | EC50 [5]: 510 nM; Efficacy [6]: 85%; EC50 [7]: 2.6 nM; Efficacy [8]: 86%
Fc1cccc(CCN2CCN(C[C@@H](F)Cc3c[nH]c4ccc(-n5cnnc5)cc34)CC2)c1 | 680 nM | 5.8 nM | 117 | 
Fc1cccc(CCC2(F)CCN(CCCc3c[nH]c4ccc(-n5cnnc5)cc34)CC2)c1 | 22 nM | 0.7 nM | 31 | EC50 [5]: 440 nM; Efficacy [6]: 88%; EC50 [7]: 5 nM
FC1(Cc2ccccc2C(F)(F)F)CCN(CCCc2c[nH]c3ccc(-n4cnnc4)cc23)CC1 | 14 nM | 0.3 nM | 47 | EC50 [5]: 290 nM; Efficacy [6]: 91%; EC50 [7]: 0.2 nM; Efficacy [8]: 61%
CC(CN1CCN(CC(F)Cc2c[nH]c3ccc(-n4cnnc4)cc23)CC1)c1ccc(F)cc1 (centres undefined) | 310 nM | 1 nM | 310 | EC50 [5]: 1700 nM; Efficacy [6]: 79%; EC50 [7]: 1.6 nM; Efficacy [8]: 106%
FC(Cc1c[nH]c2ccc(-n3cnnc3)cc12)CN1CCC(OCc2ccccc2)CC1 (centres undefined) | 3000 nM | 30 nM | 100 | 
CN(Cc1ccccc1C(F)(F)F)[C@H]1CCN(CCCc2c[nH]c3ccc(-n4cnnc4)cc23)C[C@@H]1F | 220 nM | 13 nM | 17 | pKa [4]: 6.9
Fc1cccc(CCN2CCN(CC(F)Cc3c[nH]c4ccc(-n5cnnc5)cc34)CC2)c1 (stereo in doubt; 25) [listing 1 of 2 here] | 1200 nM | 3.5 nM |  | EC50 [5]: 810 nM; EC50 [7]: 3.8 nM
FC1(Cc2ccccc2)CCN(CCCc2c[nH]c3ccc(-n4cnnc4)cc23)CC1 | 15 nM | 0.9 nM | 17 | EC50 [5]: 66 nM; Efficacy [6]: 67%; EC50 [7]: 0.4 nM; pKa [4]: 8.8; Plasma concentration (Rattus norvegicus [9]): 273 ng/mL; Plasma concentration (Rattus norvegicus [10]): 52 ng/mL; Plasma concentration (Rattus norvegicus [11]): 35 ng/mL; Plasma concentration (Rattus norvegicus [12]): 570 ng/mL
F[C@H]1CN(CCCc2c[nH]c3ccc(-n4cnnc4)cc23)CC[C@@H]1NCc1ccccc1C(F)(F)F | 170 nM | 5 nM | 34 | 
FC(F)(Cc1c[nH]c2ccc(-n3cnnc3)cc12)CN1CCC(COc2ccccc2)CC1 | 7200 nM | 280 nM | 26 | 
CN(Cc1ccccc1)[C@H]1CCN(CCCc2c[nH]c3ccc(-n4cnnc4)cc23)C[C@H]1F | 220 nM | 12 nM | 18 | pKa [4]: 8; Plasma concentration (Rattus norvegicus [9]): 136 ng/mL; Plasma concentration (Rattus norvegicus [10]): 2 ng/mL; Plasma concentration (Rattus norvegicus [11]): 3 ng/mL; Plasma concentration (Rattus norvegicus [12]): 216 ng/mL
CC(CN1CCN(CC(F)Cc2c[nH]c3ccc(-n4cnnc4)cc23)CC1)c1ccccc1F (centres undefined) | 380 nM | 1 nM | 380 | 
OC(Cc1c[nH]c2ccc(-n3cnnc3)cc12)CN1CCN(Cc2ccccc2)CC1 (centres undefined) | 360 nM | 1.8 nM | 200 | 

SMILES | IC50 [1] | IC50 [2] | Selectivity [3] | other results
FC(F)(Cc1c[nH]c2ccc(-n3cnnc3)cc12)CN1CCC(CCc2ccccc2)CC1 | 5800 nM | 56 nM | 104 | 
Fc1ccccc1CCC1(F)CCN(CCCc2c[nH]c3ccc(-n4cnnc4)cc23)CC1 | 16 nM | 0.8 nM | 20 | 
Fc1ccc(CCC2(F)CCN(CCCc3c[nH]c4ccc(-n5cnnc5)cc34)CC2)cc1 | 25 nM | 1 nM | 25 | 
CN(Cc1ccccc1)C1CCN(CC(F)Cc2c[nH]c3ccc(-n4cnnc4)cc23)CC1 (centres undefined) | 1200 nM |  | 22 | EC50 [5]: 10300 nM; Efficacy [6]: 59%; pKa [4]: 8.5; Plasma concentration (Rattus norvegicus [9]): 217 ng/mL; Plasma concentration (Rattus norvegicus [10]): 2 ng/mL; Plasma concentration (Rattus norvegicus [11]): 10 ng/mL; Plasma concentration (Rattus norvegicus [12]): 57 ng/mL
CC(CN1CCN(CC(F)Cc2c[nH]c3ccc(-n4cnnc4)cc23)CC1)c1cccc(F)c1 (centres undefined) | 280 nM | 0.9 nM | 311 | EC50 [5]: 1500 nM; Efficacy [6]: 87%; EC50 [7]: 1.9 nM; Efficacy [8]: 112%
F[C@@H]1CN(CCCc2c[nH]c3ccc(-n4cnnc4)cc23)CC[C@@H]1NCc1ccccc1C(F)(F)F | 300 nM | 13 nM | 23 | 
CN(Cc1ccccc1)[C@H]1CCN(CCCc2c[nH]c3ccc(-n4cnnc4)cc23)C[C@@H]1F | 13 nM | 2.1 nM | 6 | 
CC(CN1CCN(CC(F)(F)Cc2c[nH]c3ccc(-n4cnnc4)cc23)CC1)c1ccc(F)cc1 (centres undefined) | 1000 nM | 1.8 nM | 556 | 
FC1(CCc2ccccc2)CCN(CCCc2c[nH]c3ccc(-n4cnnc4)cc23)CC1 | 49 nM | 2 nM | 25 | 
Fc1cccc(CCN2CCN(CC(F)Cc3c[nH]c4ccc(-n5cnnc5)cc34)CC2)c1 (stereo in doubt; 25) [listing 2 of 2 here] |  |  | 343 | Efficacy [6]: 25%
Fc1ccccc1CCN1CCN(CC(F)Cc2c[nH]c3ccc(-n4cnnc4)cc23)CC1 (centres undefined) | 520 nM | 4.7 nM | 111 | 
Fc1cccc(CCN2CCN(CC(F)Cc3c[nH]c4ccc(-n5cnnc5)cc34)CC2)c1 (stereo in doubt; 28) [listing 1 of 2 here] |  |  | 196 | 
FC(F)(Cc1c[nH]c2ccc(-n3cnnc3)cc12)CN1CCC(Cc2ccccc2)CC1 | 1300 nM | 78 nM | 17 | pKa [4]: 6.7
Fc1cccc(CCN2CCN(CC(F)Cc3c[nH]c4ccc(-n5cnnc5)cc34)CC2)c1 (stereo in doubt; 28) [listing 2 of 2 here] | 1000 nM | 5.1 nM |  | 
Fc1ccc(CCN2CCN(CC(F)Cc3c[nH]c4ccc(-n5cnnc5)cc34)CC2)cc1 (centres undefined) | 540 nM | 5.5 nM | 98 | 
CN(Cc1ccccc1)C1CCN(CC(F)(F)Cc2c[nH]c3ccc(-n4cnnc4)cc23)CC1 | 2100 nM | 35 nM | 60 | 
FC(Cc1c[nH]c2ccc(-n3cnnc3)cc12)CN1CCN(CCc2ccccc2)CC1 (centres undefined) | 930 nM | 6.8 nM | 137 | 

— ChEMBL document CHEMBL1132237, “Fluorination of 3-(3-(piperidin-1-yl)propyl)indoles and 3-(3-(piperazin-1-yl)propyl)indoles gives selective human 5-HT1D receptor ligands with improved pharmacokinetic profiles” (J Med Chem, 1999)
